Active and inactive are the calls of the source.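 The calls were made as follows: active = average efficacy above 50%; inactive = the rest.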
System: U2OS-GPR55 ERK1/2 phosphorylation, western blot
Experiment: GPR55 agonist-induced ERK1/2 phosphorylation, SAR follow-up, mechanism study, cell-based, U2OS-GPR55, western blot, MAPK activation (AID 485279)
Details: at 1 µM, stronger effect = higher value; for stimulation: measured here: ERK stimulation vs negative control
Method in brief: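 Assay system: GPR55/beta-arrestin-GFP U2OS cells; Technique: fluorescent immunoblot, two colours; Dosing: single compound dose, 1 µM final; Controls: LPI 10 µM reference agonist; Schedule: 10 min compound exposure, room temperature.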

| Compound | efficacy | stimulation [%] |
| --- | --- | --- |
| CN(C)S(=O)(=O)c1ccc(N2CCCC2)c(C(=O)N2CCN(c3ccc([N+](=O)[O-])cc3)CC2)c1 | 63.1% | 141 |
| CCCN(CCC)Cc1c(C(=O)NN=Cc2c[nH]c3ccccc23)nnn1-c1nonc1N | -65.3% (inactive) | 77.7 |
| COc1ccccc1/C=C/C(=O)NC(=S)Nc1ccc(S(=O)(=O)N(C)c2ccccc2)cc1 | 259% | 201 |
| CC(C)Oc1ccc(S(=O)(=O)N2CCOCC2)cc1NC(=O)c1ccc(N2CCCC2=O)cc1 | 103% | 143 |
| Cc1occc1C(=O)Nc1ccc(OCc2ccccc2)cc1 | 69% | 127 |
| COc1ccc(-c2csc(NC(=O)CSc3nnc4c(C)cc5ccccc5n34)n2)cc1 | 79.7% | 133 |
| COc1ccc(S(=O)(=O)N2CCOCC2)cc1NC(=O)c1cc2c(s1)CCCC2 | 95.6% | 135 |
| Cc1cccc(N2CCN(C(=O)c3cc(S(=O)(=O)N(C)C)ccc3N3CCCC3)CC2)c1C | 128% | 149 |
| COc1ccc2cc(C)c3nnc(SCC(=O)Nc4nc(-c5ccc(F)cc5)cs4)n3c2c1 | 133% | 168 |
